Assay results collected from several papers.
Read-out: cell growth or viability

SMILES	cell line	method	time	IC50
CC1(C)CC[C@]2(C(=O)O)CC[C@]3(C)C(=CC[C@@H]4[C@@]5(C)CC[C@H](O)C(C)(C)[C@@H]5CC[C@]43C)[C@@H]2C1	ECa-109	MTT	48 h	78200 nM
CC1=C(O)C(=O)C=C2C1=CC=C1[C@@]2(C)CC[C@@]2(C)[C@@H]3C[C@](C)(C(=O)OCCCCCCO)CC[C@]3(C)CC[C@]12C	MGC-803	MTT	48 h	390 nM
Cc1cccc(-n2ncc(Br)c(Br)c2=O)c1	NCI-H2030	resazurin	96 h	370 nM
O=C(O)c1cc(O)c(O)c(O)c1	PC-12	MTT	–	> 100000 nM
CCc1c2c(nc3ccc(O)cc13)-c1cc3c(c(=O)n1C2)COC(=O)[C@]3(O)CC	COS-7	ATP luminescence	–	131000 nM
CC(=O)OCCOC(=O)[C@]1(C)CC[C@]2(C)CC[C@]3(C)C4=CC=C5C(=CC(=O)C(O)=C5C)[C@]4(C)CC[C@@]3(C)[C@@H]2C1	MGC-803	MTT	48 h	410 nM
Cc1ccc(-c2ccc(O)cc2)c(C(=C2C=CC(=O)C=C2)c2ccc(O)cc2)c1C#Cc1ccc(O)cc1	MGC-803	MTT	48 h	15000 nM
CC(C)C[C@H](NC(=O)[C@H](Cc1ccccc1)NC(=O)c1cnccn1)B(O)O	NCI-N87	ATP luminescence	–	9.1 nM
CC1=C(O)C(=O)C=C2C1=CC=C1[C@@]2(C)CC[C@@]2(C)[C@@H]3C[C@](C)(C(=O)OCCCO)CC[C@]3(C)CC[C@]12C	MGC-803	MTT	48 h	290 nM
CC[C@H](C)C(=O)O[C@H]1C[C@H](O)C=C2C=C[C@H](C)[C@H](CC[C@@H](O)C[C@@H](O)CC(=O)O)[C@H]21	SW480	SRB	72 h	> 200 µg/mL
CC1(C)[C@@H](O)CC[C@]2(C)[C@H]3C(=O)C=C4[C@@H]5C[C@@](C)(C(=O)O)CC[C@]5(C)CC[C@@]4(C)[C@]3(C)CC[C@@H]12	ECa-109	MTT	48 h	19000 nM
CC(=O)O[C@@]12CO[C@@H]1C[C@H](O)[C@@]1(C)C(=O)[C@H](O)C3=C(C)[C@@H](OC(=O)[C@H](O)[C@@H](NC(=O)OC(C)(C)C)c4ccccc4)C[C@@](O)([C@@H](OC(=O)c4ccccc4)[C@H]21)C3(C)C	143B	resazurin	72 h	2.9 nM
O=C(c1ccc(OCCN2CCCCC2)cc1)c1c(-c2ccc(O)cc2)sc2cc(O)ccc12	COS-7	ATP luminescence	–	20100 nM
CC(=O)O[C@@]12CO[C@@H]1C[C@H](O)[C@@]1(C)C(=O)[C@H](O)C3=C(C)[C@@H](OC(=O)[C@H](O)[C@@H](NC(=O)OC(C)(C)C)c4ccccc4)C[C@@](O)([C@@H](OC(=O)c4ccccc4)[C@H]21)C3(C)C	PC-12	MTT	–	280 µg/mL
CC1=C(O)C(=O)C=C2C1=CC=C1[C@@]2(C)CC[C@@]2(C)[C@@H]3C[C@](C)(C(=O)OCCCCCO)CC[C@]3(C)CC[C@]12C	MGC-803	MTT	48 h	320 nM
CC(C)[C@H](N)C(=O)N1CCC[C@H]1B(O)O	Kasumi 1	ATP luminescence	48 h	> 60000 nM
O=c1[nH]cc(F)c(=O)[nH]1	MGC-803	MTT	48 h	39000 nM
CC1=C(O)C(=O)C=C2C1=CC=C1[C@@]2(C)CC[C@@]2(C)[C@@H]3C[C@](C)(C(=O)OCCCOc4ccccc4)CC[C@]3(C)CC[C@]12C	MGC-803	MTT	48 h	460 nM
Cc1ccc(C(=O)N(CCCN)[C@@H](c2nc3cc(Cl)ccc3c(=O)n2Cc2ccccc2)C(C)C)cc1	MM1.S	ATP luminescence	72 h	12.6 nM
CC1=C(O)C(=O)C=C2C1=CC=C1[C@@]2(C)CC[C@@]2(C)[C@@H]3C[C@](C)(C(=O)OCCCCCCCO)CC[C@]3(C)CC[C@]12C	MGC-803	MTT	48 h	400 nM
C#C[C@@]1(O)[C@@H](CO)O[C@@H](n2ccc(N)nc2=O)[C@@H]1O	FM3A/0	MTT	72 h	1.6 nM
